Legend:
[1] = target: T1, Adenosine receptor A1 (Homo sapiens) (UniProt P30542); assay: Allosteric enhancer activity at recombinant human A1 adenosine receptor expressed in CHO cells assessed as change in forskolin-induced cAMP production at 0.01 uM after 6 mins by radioimmunoassay; assay type: functional, cell-based
T1 sequence (whole entry): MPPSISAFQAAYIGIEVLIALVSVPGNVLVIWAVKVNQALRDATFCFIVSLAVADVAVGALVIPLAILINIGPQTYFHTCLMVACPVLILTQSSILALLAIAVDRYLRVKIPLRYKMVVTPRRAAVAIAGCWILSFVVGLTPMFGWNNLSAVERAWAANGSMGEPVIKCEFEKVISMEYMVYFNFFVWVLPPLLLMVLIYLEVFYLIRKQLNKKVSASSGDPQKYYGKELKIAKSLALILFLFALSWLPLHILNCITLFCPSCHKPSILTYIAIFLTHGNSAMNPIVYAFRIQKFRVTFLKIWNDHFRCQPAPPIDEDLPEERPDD
How it was run: (§1)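 hA1CHO cells (about 8000 fmol/mg protein) thawed from low-passage stocks, grown in Ham's F-12 with 10% FBS and G-418, then plated 48 h. Test compound at 0.01, 0.1, 1 or 10 µM with CPA (0.05–0.1 nM) for 6 min at 36 °C. Stopped with HCl (final 50 mM). cAMP in acidified extracts measured by radioimmunoassay. Reference enhancer run in each experiment. Four experiments per concentration.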

[2] = target: T1, Adenosine receptor A1 (Homo sapiens); assay: Allosteric enhancer activity at recombinant human A1 adenosine receptor expressed in CHO cells assessed as change in forskolin-induced cAMP production at 0.1 uM after 6 mins by radioimmunoassay; assay type: functional, cell-based; how it was run: as §1
[3] = target: T1, Adenosine receptor A1 (Homo sapiens); assay: Allosteric enhancer activity at recombinant human A1 adenosine receptor expressed in CHO cells assessed as change in forskolin-induced cAMP production at 1 uM after 6 mins by radioimmunoassay; assay type: functional, cell-based; how it was run: as §1
[4] = target: T1, Adenosine receptor A1 (Homo sapiens); assay: Allosteric enhancer activity at recombinant human A1 adenosine receptor expressed in CHO cells assessed as change in forskolin-induced cAMP production at 10 uM after 6 mins by radioimmunoassay; assay type: functional, cell-based; how it was run: as §1
[5] = target: T1, Adenosine receptor A1 (Homo sapiens); assay: Displacement of [3H]DPCPX from recombinant human A1 adenosine receptor expressed in CHO cells at 10 uM after 120 mins by scintillation counting; assay type: cell-based
How it was run: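 Membranes from hA1CHO cells incubated with 1 nM [3H]DPCPX in 50 mM Tris–HCl pH 7.4 at 25 °C for 120 min. Compound added from a 100-fold DMSO stock, so 1% DMSO final, also present in controls. Bound ligand separated on GF/B filters and counted by scintillation. Result given as % of control specific binding.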

[6] = target: Adenosine receptor A2a (Homo sapiens) (UniProt P29274); assay: Displacement of [3H]ZM241385 from recombinant human A2A adenosine receptor expressed in CHO cells at 10 uM after 60 mins by scintillation counting; assay type: cell-based
Chain of Adenosine receptor A2a (Homo sapiens) (P29274 whole entry): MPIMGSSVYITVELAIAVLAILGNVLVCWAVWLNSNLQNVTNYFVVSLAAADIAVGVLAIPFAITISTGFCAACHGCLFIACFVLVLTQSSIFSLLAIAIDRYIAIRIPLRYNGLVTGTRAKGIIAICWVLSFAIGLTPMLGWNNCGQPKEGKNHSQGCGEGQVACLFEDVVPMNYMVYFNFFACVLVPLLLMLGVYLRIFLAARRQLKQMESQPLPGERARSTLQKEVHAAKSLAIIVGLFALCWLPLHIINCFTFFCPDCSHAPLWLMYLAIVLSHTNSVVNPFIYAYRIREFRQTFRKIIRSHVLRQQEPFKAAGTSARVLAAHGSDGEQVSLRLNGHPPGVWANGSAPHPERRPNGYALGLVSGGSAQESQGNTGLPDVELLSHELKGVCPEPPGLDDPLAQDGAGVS
How it was run: (§2)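 Membranes from hA2ACHO cells incubated with 1 nM [3H]ZM 241385 in 50 mM Tris–HCl, 10 mM MgCl2, pH 7.4 at 4 °C for 60 min. Compound added from a 100-fold DMSO stock, 1% DMSO final, also in controls. Separated by GF/B filtration and counted by scintillation. Result given as % of control specific binding.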

[7] = target: T2, Adenosine receptor A3 (Homo sapiens) (UniProt P0DMS8); assay: Displacement of [3H]MRE3008F20 from recombinant human A3 adenosine receptor expressed in CHO cells at 10 uM after 120 mins by scintillation counting; assay type: cell-based
T2 sequence (whole entry): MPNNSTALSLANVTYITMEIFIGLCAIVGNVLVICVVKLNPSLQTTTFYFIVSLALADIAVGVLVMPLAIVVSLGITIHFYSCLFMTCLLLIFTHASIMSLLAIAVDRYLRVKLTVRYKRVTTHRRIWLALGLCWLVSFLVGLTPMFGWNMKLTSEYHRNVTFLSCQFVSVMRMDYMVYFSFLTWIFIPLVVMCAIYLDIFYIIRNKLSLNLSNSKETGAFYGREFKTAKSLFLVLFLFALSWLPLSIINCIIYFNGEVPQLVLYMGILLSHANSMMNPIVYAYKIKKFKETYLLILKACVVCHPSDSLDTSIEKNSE
How it was run: as §2, with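 “from hA3CHO” for “from hA2ACHO”, “with 2” for “with 1”, “nM [3H]MRE 3008F20” for “nM [3H]ZM 241385”, “MgCl2, 1 mM EDTA,” for “MgCl2,”, “for 120” for “for 60”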

[8] = target: T1, Adenosine receptor A1 (Homo sapiens); assay: Binding affinity to recombinant human A1 adenosine receptor allosteric site expressed in CHO cells assessed as [3H]CCPA Bmax shift at 10 uM after 90 mins relative to control; assay type: cell-based
How it was run: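 Saturation binding of [3H]CCPA (0.05–20 nM) to hA1CHO membranes. Membranes pretreated with adenosine deaminase 3 UI/mL for 30 min at 37 °C. Run in triplicate, 90 min at 25 °C, in 50 mM Tris–HCl pH 7.4, with or without test compound at final 10 µM. Nonspecific binding taken with 1 µM R-PIA. Bmax fitted by LIGAND. Shift is the fold of Bmax increase over control.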

[9] = target: T1, Adenosine receptor A1 (Homo sapiens); assay: Binding affinity to recombinant human A1 adenosine receptor allosteric site expressed in CHO cells assessed as [3H]DPCPX Bmax shift at 10 uM after 90 mins relative to control; assay type: cell-based
How it was run: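 Saturation binding of [3H]DPCPX (0.05–20 nM) to hA1CHO membranes, run in triplicate, 90 min at 25 °C, in 50 mM Tris–HCl pH 7.4, with or without test compound at final 10 µM. Nonspecific binding taken with 1 µM DPCPX. KD and Bmax fitted by LIGAND. Shift is the fold of Bmax increase over control.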

[10] = target: T1, Adenosine receptor A1 (Homo sapiens); assay: Binding affinity to recombinant human A1 adenosine receptor allosteric site expressed in CHO cells assessed as potentiation of CCPA-induced [3H]DPCPX displacement at 10 uM after 90 mins relative to control; assay type: cell-based
How it was run: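 Competition of CCPA (0.01 nM–1 µM) against 1 nM [3H]DPCPX on hA1CHO membranes, run in triplicate, 90 min at 25 °C, in 50 mM Tris–HCl pH 7.4, with or without test compound at 10 µM. Nonspecific binding taken with 1 µM DPCPX. Ki by Cheng–Prusoff. Shift = Ki(CCPA)/Ki(CCPA + 10 µM compound).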

Nc1scc(CN2CCN(c3cccnc3)CC2)c1C(=O)c1ccc(Cl)cc1
Activity [1]: 3.2% | Activity [2]: 3.4% | Activity [3]: -2.7% | Activity [4]: -23% | inhibition [5]: 0% | inhibition [6]: 0% | inhibition [7]: 0% | fold change (FC) [8]: 1.3 | fold change (FC) [9]: 0.9 | fold change (FC) [10]: 1.4

Nc1scc(CN2CCN(c3ccccc3C(F)(F)F)CC2)c1C(=O)c1ccc(Cl)cc1
Activity [1]: 0% | Activity [2]: -7.5% | Activity [3]: -39% | Activity [4]: -60% | inhibition [5]: 0% | inhibition [6]: 0% | inhibition [7]: 0% | fold change (FC) [8]: 4.4 | fold change (FC) [9]: 1 | fold change (FC) [10]: 3.6

Nc1scc(CN2CCN(c3cc(Cl)cc(Cl)c3)CC2)c1C(=O)c1ccc(Cl)cc1
Activity [1]: -1% | Activity [2]: -22% | Activity [3]: -69% | Activity [4]: -74% | inhibition [5]: 1% | inhibition [6]: 0% | inhibition [7]: 1% | fold change (FC) [8]: 5.8 | fold change (FC) [9]: 1 | fold change (FC) [10]: 4.5

Nc1scc(CN2CCN(c3c(F)cc(F)cc3F)CC2)c1C(=O)c1ccc(Cl)cc1
Activity [1]: 4.2% | Activity [2]: -3.9% | Activity [3]: -56% | Activity [4]: -78% | inhibition [5]: 0% | inhibition [6]: 0% | inhibition [7]: 0% | fold change (FC) [8]: 4.5 | fold change (FC) [9]: 1 | fold change (FC) [10]: 3.6

Nc1scc(CN2CCN(c3ccc(Cl)cc3F)CC2)c1C(=O)c1ccc(Cl)cc1
Activity [1]: -9.2% | Activity [2]: -9.4% | Activity [3]: -57% | Activity [4]: -81% | inhibition [5]: 0% | inhibition [6]: 0% | inhibition [7]: 1% | fold change (FC) [8]: 5.3 | fold change (FC) [9]: 1 | fold change (FC) [10]: 4.3

Nc1scc(CN2CCN(c3cccc(F)c3)CC2)c1C(=O)c1cccc(C(F)(F)F)c1
Activity [1]: -11% | Activity [2]: -12% | Activity [3]: -35% | Activity [4]: -62% | inhibition [5]: 0% | inhibition [6]: 0% | inhibition [7]: 0% | fold change (FC) [8]: 6 | fold change (FC) [9]: 1.1 | fold change (FC) [10]: 4.7

Nc1scc(CN2CCN(c3ccc(C(F)(F)F)cc3)CC2)c1C(=O)c1cccc(C(F)(F)F)c1
Activity [1]: -12% | Activity [2]: -11% | Activity [3]: -27% | Activity [4]: -47% | inhibition [5]: 0% | inhibition [6]: 0% | inhibition [7]: 0% | fold change (FC) [8]: 4.4 | fold change (FC) [9]: 1 | fold change (FC) [10]: 3.4

Nc1scc(CN2CCN(c3cccc(Cl)c3Cl)CC2)c1C(=O)c1ccc(Cl)cc1
Activity [1]: 1% | Activity [2]: 3.2% | Activity [3]: -57% | Activity [4]: -77% | inhibition [5]: 2% | inhibition [6]: 1% | inhibition [7]: 0% | fold change (FC) [8]: 4.2 | fold change (FC) [9]: 1 | fold change (FC) [10]: 3.5

Nc1scc(CN2CCN(C(=O)c3ccc(Cl)cc3)CC2)c1C(=O)c1ccc(Cl)cc1
Activity [1]: -6.2% | Activity [2]: -10% | Activity [3]: -34% | Activity [4]: -60% | inhibition [5]: 1% | inhibition [6]: 0% | inhibition [7]: 0% | fold change (FC) [8]: 1.6 | fold change (FC) [9]: 0.9 | fold change (FC) [10]: 1.6

Nc1scc(CN2CCN(C(=O)Cc3ccc(Cl)cc3)CC2)c1C(=O)c1ccc(Cl)cc1
Activity [1]: 2.1% | Activity [2]: 0% | Activity [3]: -8.1% | Activity [4]: -42% | inhibition [5]: 1% | inhibition [6]: 0% | inhibition [7]: 0% | fold change (FC) [8]: 1.5 | fold change (FC) [9]: 0.9 | fold change (FC) [10]: 1.5

Nc1scc(CN2CCN(c3ccccc3F)CC2)c1C(=O)c1ccc(Cl)cc1
Activity [1]: 2.1% | Activity [2]: -1% | Activity [3]: -9.2% | Activity [4]: -15% | inhibition [5]: 4% | inhibition [6]: 0% | inhibition [7]: 0% | fold change (FC) [8]: 1.1 | fold change (FC) [9]: 1 | fold change (FC) [10]: 1.4

Nc1scc(CN2CCN(c3cc(Cl)ccc3Cl)CC2)c1C(=O)c1ccc(Cl)cc1
Activity [1]: 13% | Activity [2]: -6.2% | Activity [3]: -42% | Activity [4]: -62% | inhibition [5]: 0% | inhibition [6]: 0% | inhibition [7]: 1% | fold change (FC) [8]: 3.2 | fold change (FC) [9]: 0.9 | fold change (FC) [10]: 2.8

Nc1scc(CN2CCN(c3cccc(Cl)c3)CC2)c1C(=O)c1ccc(Cl)cc1
Activity [1]: -3.1% | Activity [2]: -20% | Activity [3]: -59% | Activity [4]: -77% | inhibition [5]: 0% | inhibition [6]: 0% | inhibition [7]: 1% | fold change (FC) [8]: 4.4 | fold change (FC) [9]: 1 | fold change (FC) [10]: 3.7

COc1ccc(N2CCN(Cc3csc(N)c3C(=O)c3ccc(Cl)cc3)CC2)cc1
Activity [1]: -1.2% | Activity [2]: 0% | Activity [3]: -15% | Activity [4]: -52% | inhibition [5]: 0% | inhibition [6]: 0% | inhibition [7]: 0% | fold change (FC) [8]: 3.3 | fold change (FC) [9]: 0.9 | fold change (FC) [10]: 2.8

Nc1scc(CN2CCN(c3cc(F)ccc3F)CC2)c1C(=O)c1ccc(Cl)cc1
Activity [1]: 3.1% | Activity [2]: -13% | Activity [3]: -59% | Activity [4]: -80% | inhibition [5]: 1% | inhibition [6]: 0% | inhibition [7]: 2% | fold change (FC) [8]: 4.7 | fold change (FC) [9]: 1 | fold change (FC) [10]: 3.8

Nc1scc(CN2CCN(c3cccc(F)c3)CC2)c1C(=O)c1ccc(Cl)cc1
Activity [1]: -18% | Activity [2]: -37% | Activity [3]: -86% | Activity [4]: -82% | inhibition [5]: 1% | inhibition [6]: 1% | inhibition [7]: 4% | fold change (FC) [8]: 4.8 | fold change (FC) [9]: 1 | fold change (FC) [10]: 3.9

Cc1sc(N)c(C(=O)c2cccc(C(F)(F)F)c2)c1C
Activity [1]: -8% | Activity [2]: -3.4% | Activity [3]: -31% | Activity [4]: -57% | inhibition [5]: 0% | inhibition [6]: 0% | fold change (FC) [8]: 1.3 | fold change (FC) [9]: 1 | fold change (FC) [10]: 1.7

— ChEMBL document CHEMBL1932980, “Structure-activity relationships of 2-amino-3-aroyl-4-[(4-arylpiperazin-1-yl)methyl]thiophenes. Part 2: Probing the influence of diverse substituents at the phenyl of the arylpiperazine moiety on allosteric enhancer activity at the A₁ adenosine receptor” (Bioorg Med Chem, 2012)
